Experiment [1] concerns the target T1, 5-hydroxytryptamine receptor 2C (Rattus norvegicus, UniProt P08909).
T1 sequence (P08909 whole entry): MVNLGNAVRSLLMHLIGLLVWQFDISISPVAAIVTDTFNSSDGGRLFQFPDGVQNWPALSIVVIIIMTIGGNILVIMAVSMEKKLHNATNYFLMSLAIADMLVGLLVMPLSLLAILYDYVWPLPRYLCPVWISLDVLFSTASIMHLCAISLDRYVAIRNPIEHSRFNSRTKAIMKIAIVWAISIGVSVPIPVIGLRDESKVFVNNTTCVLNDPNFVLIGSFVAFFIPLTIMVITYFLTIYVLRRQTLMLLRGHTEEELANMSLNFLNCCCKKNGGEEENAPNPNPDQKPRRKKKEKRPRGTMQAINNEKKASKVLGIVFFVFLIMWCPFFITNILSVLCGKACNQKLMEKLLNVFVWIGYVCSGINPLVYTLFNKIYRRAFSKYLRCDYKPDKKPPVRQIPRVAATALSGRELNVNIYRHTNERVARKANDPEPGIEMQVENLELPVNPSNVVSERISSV
The experiment is described as follows: Binding affinity towards 5-hydroxytryptamine 1C receptor from frontal cortical regions of male Sprague-Dawley rat homogenates, using [3H]mesulergine as radioligand. The essentials:
(§1)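 Male Sprague–Dawley rat frontal cortex membranes were washed in Tris/EDTA/MgCl2 pH 7.4 with a 37 °C preincubation and resuspended with ascorbate and pargyline. Each tube held 10 mg wet tissue, 1 nM [3H]mesulergine and 100 nM spiperone to block 5-HT2 sites. Nonspecific binding was set with 1 μM mianserin. Tubes were incubated 15 min at 37 °C, in triplicate, then filtered. Ki = IC50/(1+D*/KD*).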

For experiment [2], the target named is Serotonin 2 (5-HT2) receptor (Rattus norvegicus) (UniProt P30994+P08909+P14842). The experiment is described as follows: 5-HT1C selectivity was defined as the ratio between Ki(5-HT2)/Ki(5-HT1C). The experiment is classed as protein assay. The essentials: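 Ratio of Ki values from rat frontal cortex competition assays. For 5-HT2: 0.4 nM [3H]ketanserin, with 1 μM cinanserin nonspecific. For 5-HT1C: 1 nM [3H]mesulergine plus 100 nM spiperone, with 1 μM mianserin nonspecific. Both were run 15 min at 37 °C in triplicate. Ki = IC50/(1+D*/KD*).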

Experiment [3] concerns the target T2, Serotonin 2 (5-HT2) receptor (Rattus norvegicus, UniProt P30994+P08909+P14842). As to the kind of experiment: Binding affinity towards 5-hydroxytryptamine 2 receptor from frontal cortical regions of male Sprague-Dawley rat homogenates, using [3H]ketanserin as radioligand. The essentials: (§2)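 Male Sprague–Dawley rat frontal cortex membranes were washed in 50 mM Tris, 0.5 mM EDTA, 10 mM MgCl2, pH 7.4, and resuspended with 0.1% ascorbate and 10^-6 M pargyline. Each tube held 5 mg wet tissue and 0.4 nM [3H]ketanserin. Nonspecific binding was set with 1.0 μM cinanserin. Tubes were incubated 15 min at 37 °C, in triplicate, then filtered on PEI-soaked glass fiber. Ki came from IC50 via Cheng–Prusoff, using the saturation KD.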

The target in experiment [4] is T1, 5-hydroxytryptamine receptor 2C. As to the kind of experiment: Compound was tested for binding affinity towards 5-hydroxytryptamine 1C receptor from frontal cortical regions of male Sprague-Dawley rat homogenates, using [3H]mesulergine as radioligand. The essentials:
as §1

The target in experiment [5] is T2, Serotonin 2 (5-HT2) receptor. As to the kind of experiment: Compound was tested for binding affinity towards 5-hydroxytryptamine 2 (5-hydroxytryptamine-2) receptor from frontal cortical regions of male Sprague-Dawley rat homogenates, using [3H]-ketanserin as radioligand. The essentials:
as §2

The record followed here is ChEMBL document CHEMBL1125379, “Binding of phenylalkylamine derivatives at 5-HT1C and 5-HT2 serotonin receptors: evidence for a lack of selectivity” (J Med Chem, 1992).

Sequence of Serotonin 2 (5-HT2) receptor (Rattus norvegicus) (P14842 whole entry, looked up, one chain of several): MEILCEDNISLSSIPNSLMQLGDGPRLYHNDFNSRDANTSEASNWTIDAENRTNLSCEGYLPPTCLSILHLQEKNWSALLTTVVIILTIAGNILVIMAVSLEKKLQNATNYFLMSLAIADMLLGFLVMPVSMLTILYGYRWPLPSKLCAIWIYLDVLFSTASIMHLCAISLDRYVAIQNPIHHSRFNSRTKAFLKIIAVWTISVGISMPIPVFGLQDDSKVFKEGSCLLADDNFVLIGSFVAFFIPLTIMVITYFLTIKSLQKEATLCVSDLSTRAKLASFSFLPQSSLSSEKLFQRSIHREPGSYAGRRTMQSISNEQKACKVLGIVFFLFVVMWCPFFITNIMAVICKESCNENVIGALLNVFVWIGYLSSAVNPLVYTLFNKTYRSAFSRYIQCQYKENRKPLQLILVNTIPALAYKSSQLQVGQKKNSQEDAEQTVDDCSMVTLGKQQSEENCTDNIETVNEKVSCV
Sequence of Serotonin 2 (5-HT2) receptor (Rattus norvegicus) (P30994 whole entry, looked up, one chain of several): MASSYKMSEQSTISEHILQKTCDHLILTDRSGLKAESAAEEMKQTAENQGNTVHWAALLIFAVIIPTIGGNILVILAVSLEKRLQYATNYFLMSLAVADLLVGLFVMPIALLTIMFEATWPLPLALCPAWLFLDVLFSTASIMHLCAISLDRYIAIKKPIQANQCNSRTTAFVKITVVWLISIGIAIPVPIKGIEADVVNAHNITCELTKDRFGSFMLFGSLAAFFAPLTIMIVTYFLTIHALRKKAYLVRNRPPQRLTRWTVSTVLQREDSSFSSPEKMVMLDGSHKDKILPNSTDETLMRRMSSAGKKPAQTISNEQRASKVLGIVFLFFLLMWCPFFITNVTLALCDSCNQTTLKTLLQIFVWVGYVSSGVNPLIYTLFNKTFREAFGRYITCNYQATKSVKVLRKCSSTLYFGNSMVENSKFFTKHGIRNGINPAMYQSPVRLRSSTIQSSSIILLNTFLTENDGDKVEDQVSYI

One may read the Ki as the dissociation constant of the complex between target and ligand, obtained from inhibition or displacement. Low readings indicate a stronger hold on the target, high ones a looser hold on the target. Take `COc1cc(CC(C)N)c(OC)cc1I` (stereo unspecified): in experiment [1], the Ki amounted to 30 nM. The Selectivity in experiment [2] was 0.6.

With `CC(N)Cc1ccc(Br)cc1` (stereo unspecified), in experiment [1], affinity was put at a Ki of 1480 nM.

Turning to `COc1ccc(CC(C)N)c(OC)c1` (stereo unspecified), the Ki in experiment [1] was 4480 nM; in experiment [3], > 10000 nM. Besides, in experiment [2], the Selectivity was > 2.

`COc1cc(I)ccc1CC(C)N` (stereo unspecified): the Ki was determined as 130 nM in experiment [1] and 580 nM in experiment [3]. Also, in experiment [2], the Selectivity is 5.

As to `CNC(C)Cc1cc(OC)c(Br)cc1OC` (stereo unspecified), the Ki turned out to be 98 nM in experiment [1] and 80 nM in experiment [3]. In experiment [2], the Selectivity stood at 1.

For the compound `CCOc1cc(OC)c(CC(C)N)cc1OC` (stereo unspecified), in experiment [1], the Ki turned out to be 2300 nM. Further, the Selectivity in experiment [2] is 1.

In turn, `CCCCc1cc(OC)c(CC(C)N)cc1OC` (stereo unspecified) registered a Ki in experiment [1] of 26 nM. Moreover, in experiment [2], the Selectivity turned out to be 2.

As for `COc1cc(Br)ccc1CC(C)N` (stereo unspecified), the Ki stood at 100 nM in experiment [1] and 830 nM in experiment [3]. Also, the Selectivity in experiment [2] is 8.

Take `CCCNC(C)Cc1cc(OC)c(Br)cc1OC` (stereo unspecified): the Ki in experiment [1] was > 10000 nM; in experiment [3] it was 2460 nM. Further, in experiment [2], the Selectivity is < 1.

In experiment [4], `CC(N)Cc1ccc(OC(=O)c2ccccc2)cc1` (stereo unspecified) registered a Ki of 1210 nM.

As for `CCOc1ccc(CC(C)N)cc1` (stereo unspecified), the Ki in experiment [4] and in experiment [3] was > 10000 nM each time.

Regarding `COc1ccc(OC)c(CC(C)N)c1` (stereo unspecified), in experiment [1], the affinity, expressed as Ki, was 1220 nM.

The compound `CCCc1cc(OC)c(CC(C)N)cc1OC` (stereo unspecified) gave a Ki in experiment [1] of 14 nM. Besides, in experiment [2], the Selectivity came out at 5.

Turning to `Cc1ccc(CC(C)N)cc1` (stereo unspecified), the Ki in experiment [4] and in experiment [5] was > 10000 nM throughout.

Consider `CCCc1ccc(CC(C)NC)cc1` (stereo unspecified), for which the Ki in experiment [1] turned out to be 1930 nM; in experiment [3] it was 2525 nM. The Selectivity in experiment [2] amounted to 1.

Consider `COc1cc(Br)ccc1CCN`, for which the Ki was 220 nM in experiment [1] and 1030 nM in experiment [3]. The Selectivity in experiment [2] came out at 5.

As to `COc1cccc(Br)c1CC(C)N` (stereo unspecified), the Ki in experiment [1] was 1560 nM; in experiment [3], > 10000 nM. Besides, in experiment [2], the Selectivity is > 6.

`CCCOC(=O)c1cc(OC)c(CC(C)N)cc1OC` (stereo unspecified): in experiment [1], the Ki is > 10000 nM. The Selectivity in experiment [2] was < 1.

For `CNC(C)Cc1ccc(C)cc1OC` (stereo unspecified), the Ki in experiment [1] was determined as 1480 nM.

On to `CCCc1ccc(CC(C)N)cc1` (stereo unspecified), for which the Ki was 1250 nM in experiment [4] and 2345 nM in experiment [5]. Further, the Selectivity in experiment [2] came out at 2.

Regarding `COc1cc(C)ccc1CCN`, the Ki in experiment [1] came out at 110 nM; in experiment [3], 825 nM. In experiment [2], the Selectivity was determined as 7.

`COc1cc(C)ccc1CC(C)N` (stereo unspecified): the Ki came to 610 nM in experiment [1] and 1435 nM in experiment [3]. Also, the Selectivity in experiment [2] was found to be 2.
